Test results as given in ChEMBL document CHEMBL1649560, “Beta-lactamase-mediated beta-lactam resistance in Campylobacter species: prevalence of Cj0299 (bla OXA-61) and evidence for a novel beta-Lactamase in C. jejuni” (2009).
Converted amounts (≈) assume the structure as drawn.

Assays:
Type in all cases: functional
[1] = tested on: Campylobacter jejuni; assay: Antibacterial activity against bla gene-negative and nitrocefin reaction-positive beta-lactamase harboring Campylobacter jejuni isolate P854 by NCCLS agar doubling dilution method
Summary of the method: (§1)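 MICs of β-lactams by agar doubling dilution following the NCCLS (CLSI) Campylobacter Working Group procedure, with C. jejuni NCTC 11168 and C. coli NCTC 11366 as controls. Isolates were from UK poultry flocks. β-Lactamase status was set by Cj0299 PCR (281-bp amplimer) and by a nitrocefin colour change of sonicated lysate within 5 min, or within 30 min on repeat.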

[2] = tested on: Campylobacter jejuni; assay: Antibacterial activity against bla gene-positive and nitrocefin reaction-positive beta-lactamase harboring Campylobacter jejuni isolate P338 by NCCLS agar doubling dilution method
Summary of the method: (§2)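 MICs by agar doubling dilution per the NCCLS (now CLSI) Campylobacter Working Group method. Isolates came from UK chicken flocks (feces, ceca or farm environment), 2000–2006. C. jejuni NCTC 11168 and C. coli NCTC 11366 served as control strains. The ampicillin resistance cutoff was 8 μg/ml; BSAC/CLSI Enterobacteriaceae guidelines were used for other agents.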

[3] = tested on: Campylobacter jejuni; assay: Antibacterial activity against bla gene-positive and nitrocefin reaction-positive beta-lactamase harboring Campylobacter jejuni isolate P285 by NCCLS agar doubling dilution method; summary of the method: as §2
[4] = tested on: Campylobacter jejuni; assay: Antibacterial activity against bla gene-positive and nitrocefin reaction-positive beta-lactamase harboring Campylobacter jejuni isolate P305 by NCCLS agar doubling dilution method; summary of the method: as §2
[5] = tested on: Campylobacter jejuni; assay: Antibacterial activity against Campylobacter jejuni isolate P338 harboring blaOXA-61::cat gene by NCCLS agar doubling dilution method
Summary of the method: (§3)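 Agar doubling dilution MICs (NCCLS/CLSI Campylobacter Working Group method) against Cj0299-inactivated mutants. Mutants were made by transforming the C. jejuni isolate with pCI and selecting on Mueller-Hinton agar with 10 μg/ml chloramphenicol for 3–5 days. Chromosomal insertion was confirmed by PCR with Cj0299 and cat primers.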

[6] = tested on: Campylobacter jejuni; assay: Antibacterial activity against bla gene-positive and nitrocefin reaction-positive beta-lactamase harboring Campylobacter jejuni isolate P316 by NCCLS agar doubling dilution method; summary of the method: as §2
[7] = tested on: Campylobacter jejuni; assay: Antibacterial activity against bla gene-positive and nitrocefin reaction-positive beta-lactamase harboring Campylobacter jejuni isolate P1730 by NCCLS agar doubling dilution method; summary of the method: as §2
[8] = tested on: Campylobacter jejuni; assay: Antibacterial activity against bla gene-positive and nitrocefin reaction-positive beta-lactamase harboring Campylobacter jejuni isolate P1093 by NCCLS agar doubling dilution method; summary of the method: as §1
[9] = tested on: Campylobacter jejuni; assay: Antibacterial activity against bla gene-positive and nitrocefin reaction-positive beta-lactamase harboring Campylobacter jejuni isolate P1650 by NCCLS agar doubling dilution method; summary of the method: as §1
[10] = tested on: Campylobacter jejuni; assay: Antibacterial activity against bla gene-negative and nitrocefin reaction-negative beta-lactamase harboring Campylobacter jejuni isolate P1962 by NCCLS agar doubling dilution method; summary of the method: as §1
[11] = tested on: Campylobacter coli; assay: Antibacterial activity against Campylobacter coli by NCCLS agar doubling dilution method
Summary of the method: (§4)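 MICs by agar doubling dilution following the NCCLS (CLSI) Campylobacter Working Group procedure, applied to ampicillin- and amoxicillin-resistant isolates from UK chicken flocks (2000–2006). C. jejuni NCTC 11168 and C. coli NCTC 11366 served as control strains. Resistance was called at an ampicillin cutoff of 8 μg/ml. Other agents were judged against Enterobacteriaceae guidelines (BSAC, CLSI).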

[12] = tested on: Campylobacter jejuni; assay: Antibacterial activity against Campylobacter jejuni isolate P270 harboring blaOXA-61::cat gene by NCCLS agar doubling dilution method
[13] = tested on: Campylobacter jejuni; assay: Antibacterial activity against Campylobacter jejuni by NCCLS agar doubling dilution method; summary of the method: as §4
[14] = tested on: Campylobacter jejuni; assay: Antibacterial activity against bla gene-positive and nitrocefin reaction-negative beta-lactamase harboring Campylobacter jejuni isolate P1698 by NCCLS agar doubling dilution method; summary of the method: as §1
[15] = tested on: Campylobacter coli; assay: Antibacterial activity against bla gene-positive and nitrocefin reaction-positive beta-lactamase harboring Campylobacter coli isolate P321 by NCCLS agar doubling dilution method; summary of the method: as §1
[16] = tested on: Campylobacter coli; assay: Antibacterial activity against bla-positive and beta-lactamase-weakly positive Campylobacter coli isolate P1627 by NCCLS agar doubling dilution method; summary of the method: as §2
[17] = tested on: Campylobacter jejuni; assay: Antibacterial activity against bla gene-positive and nitrocefin reaction-positive beta-lactamase harboring Campylobacter jejuni isolate P286 by NCCLS agar doubling dilution method; summary of the method: as §2
[18] = tested on: Campylobacter jejuni; assay: Antibacterial activity against Campylobacter jejuni isolate P1093 harboring blaOXA-61::cat gene by NCCLS agar doubling dilution method; summary of the method: as §3
[19] = tested on: Campylobacter jejuni; assay: Antibacterial activity against bla gene-positive and nitrocefin reaction-positive beta-lactamase harboring Campylobacter jejuni isolate P790 by NCCLS agar doubling dilution method; summary of the method: as §2
[20] = tested on: Campylobacter jejuni; assay: Antibacterial activity against bla gene-negative and nitrocefin reaction-negative beta-lactamase harboring Campylobacter jejuni isolate P835 by NCCLS agar doubling dilution method; summary of the method: as §1
[21] = tested on: Campylobacter jejuni; assay: Antibacterial activity against bla gene-positive and nitrocefin reaction-negative beta-lactamase harboring Campylobacter jejuni isolate P1699 by NCCLS agar doubling dilution method; summary of the method: as §1
[22] = tested on: Campylobacter jejuni; assay: Antibacterial activity against bla gene-positive and nitrocefin reaction-negative beta-lactamase harboring Campylobacter jejuni NCTC 11168 by NCCLS agar doubling dilution method; summary of the method: as §1
[23] = tested on: Campylobacter jejuni; assay: Antibacterial activity against bla gene-negative and nitrocefin reaction-negative beta-lactamase harboring Campylobacter jejuni isolate P850 by NCCLS agar doubling dilution method; summary of the method: as §1
[24] = tested on: Campylobacter jejuni; assay: Antibacterial activity against bla gene-positive and nitrocefin reaction-positive beta-lactamase harboring Campylobacter jejuni isolate P1618 by NCCLS agar doubling dilution method; summary of the method: as §1
[25] = tested on: Campylobacter coli; assay: Antibacterial activity against bla gene-positive and nitrocefin reaction-positive beta-lactamase harboring Campylobacter coli isolate P1826 by NCCLS agar doubling dilution method; summary of the method: as §1
[26] = tested on: Campylobacter jejuni; assay: Antibacterial activity against bla gene-negative and nitrocefin reaction-positive beta-lactamase harboring Campylobacter jejuni isolate P843 by NCCLS agar doubling dilution method; summary of the method: as §1

| SMILES | MIC [1] | MIC [2] | MIC [3] | MIC [4] | MIC [5] | MIC [6] | MIC [7] | MIC [8] | MIC [9] | MIC [10] | MIC50 [11] | MIC90 [11] | MIC [12] | MIC50 [13] | MIC90 [13] | MIC [14] | MIC [15] | MIC [16] | MIC [17] | MIC [18] | other results |
| --- | --- | --- | --- | --- | --- | --- | --- | --- | --- | --- | --- | --- | --- | --- | --- | --- | --- | --- | --- | --- | --- |
| CO[C@@]1(NC(=O)Cc2cccs2)C(=O)N2C(C(=O)O)=C(COC(N)=O)CS[C@@H]21 [CEFOXITIN] | 128 µg/mL (≈ 299 µM) | 512 µg/mL (≈ 1200 µM) | 256 µg/mL (≈ 599 µM) | 128 µg/mL (≈ 299 µM) | 512 µg/mL (≈ 1200 µM) | 128 µg/mL (≈ 299 µM) | 256 µg/mL (≈ 599 µM) | 128 µg/mL (≈ 299 µM) | 128 µg/mL (≈ 299 µM) | 256 µg/mL (≈ 599 µM) | 128 µg/mL (≈ 299 µM) | > 256 µg/mL | 32 µg/mL (≈ 74.9 µM) | 128 µg/mL (≈ 299 µM) | 256 µg/mL (≈ 599 µM) | 128 µg/mL (≈ 299 µM) | 64 µg/mL (≈ 150 µM) | 64 µg/mL (≈ 150 µM) | 256 µg/mL (≈ 599 µM) | 128 µg/mL (≈ 299 µM) | MIC [19]: 64 µg/mL (≈ 150 µM); MIC [20]: 256 µg/mL (≈ 599 µM); MIC [21]: 128 µg/mL (≈ 299 µM); MIC [22]: 32 µg/mL (≈ 74.9 µM); MIC [23]: 256 µg/mL (≈ 599 µM); MIC [24]: 256 µg/mL (≈ 599 µM); MIC [25]: 128 µg/mL (≈ 299 µM); MIC [26]: 256 µg/mL (≈ 599 µM) |
| CO/N=C(\C(=O)N[C@@H]1C(=O)N2C(C(=O)O)=C(COC(N)=O)CS[C@H]12)c1ccco1 [CEFUROXIME] | 128 µg/mL (≈ 302 µM) | 128 µg/mL (≈ 302 µM) | 128 µg/mL (≈ 302 µM) | 64 µg/mL (≈ 151 µM) | 128 µg/mL (≈ 302 µM) | 64 µg/mL (≈ 151 µM) | 128 µg/mL (≈ 302 µM) | 128 µg/mL (≈ 302 µM) | 128 µg/mL (≈ 302 µM) | 64 µg/mL (≈ 151 µM) | 128 µg/mL (≈ 302 µM) | 256 µg/mL (≈ 603 µM) | 64 µg/mL (≈ 151 µM) | 128 µg/mL (≈ 302 µM) | 128 µg/mL (≈ 302 µM) | 64 µg/mL (≈ 151 µM) | 64 µg/mL (≈ 151 µM) | 64 µg/mL (≈ 151 µM) | 128 µg/mL (≈ 302 µM) | 128 µg/mL (≈ 302 µM) | MIC [19]: 64 µg/mL (≈ 151 µM); MIC [20]: 64 µg/mL (≈ 151 µM); MIC [21]: 64 µg/mL (≈ 151 µM); MIC [22]: 32 µg/mL (≈ 75.4 µM); MIC [23]: 128 µg/mL (≈ 302 µM); MIC [24]: 256 µg/mL (≈ 603 µM); MIC [25]: 64 µg/mL (≈ 151 µM); MIC [26]: 64 µg/mL (≈ 151 µM) |
